According to ChEMBL document CHEMBL3994572, “Antiviral Triterpenes from the Twigs and Leaves of Lyonia ovalifolia” (J Nat Prod, 2016):

How the values were obtained:
Influenza A virus = experiment: Antiviral activity against Influenza A virus A/95-359 infected in MDCK cells assessed as inhibition of virus-induced cytopathic effect; format: functional, cell-based; details: A/95-359, MDCK
How it was run: (§1)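 MDCK cells (2.5 × 10^4/well) seeded 24 h, PBS-washed, infected with influenza A/95-359 at 100 TCID50 for 2 h, then exposed to graded compound concentrations until control CPE reached 4+. IC50 = minimal concentration inhibiting 50% of CPE (Reed and Muench); triplicate, at least three separate experiments. […] SI = TC50/IC50.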

[1] = Cytotoxicity against MDCK cells assessed as growth inhibition after 48 hrs; format: cell-based, Canis lupus familiaris; details: dog, read-out: TC50
How it was run: (§2)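 Vero or MDCK cells (2.5 × 10^4/well) were seeded for 24 h, then exposed to graded compound concentrations. After 48 h at 37 °C and 5% CO2, cytotoxicity was scored by CPE. TC50 was calculated by Reed and Muench analysis.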

[2] = Selectivity index, ratio of TC50 for MDCK cells to IC50 for Influenza A virus (A/95-359) infected in MDCK cells; format: toxicity, cell-based; details: dog, read-out: Selectivity Index; how it was run: as §1
Coxsackievirus B3 = experiment: Antiviral activity against Coxsackievirus B3 infected in African green monkey Vero cells assessed as inhibition of virus-induced cytopathic effect; format: functional; details: Enterovirus B
How it was run: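 Vero monolayers were infected with Cox B3 at 100 TCID50 and allowed 2 h adsorption at 37 °C. They were then washed with PBS and kept at 37 °C in MEM with 2% FBS, with or without graded concentrations of test compounds. Read-out was CPE.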

[3] = Selectivity index, ratio of TC50 for African green monkey Vero cells to IC50 for Coxsackievirus B3 infected in African green monkey Vero cells; format: toxicity; details: read-out: Selectivity Index
How it was run: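 Vero monolayers infected with 100 TCID50 Coxsackie B3 virus, 2 h adsorption at 37 °C, PBS-washed, then held in MEM plus 2% FBS at 37 °C with graded compound concentrations. […] SI = TC50/IC50.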

Human alphaherpesvirus 1 = experiment: Antiviral activity against Herpes simplex virus-1 F VR 733 infected in African green monkey Vero cells assessed as inhibition of virus-induced cytopathic effect; format: functional; details: Human alphaherpesvirus 1, Strain F ATCC VR 733, Vero
How it was run: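 Vero cells (2.5 × 10^4/well) were seeded for 24 h, then the medium was removed. Cells were infected with HSV-1 at 100 TCID50 for 2 h, then given graded compound concentrations. Incubation continued until control CPE reached 4+. Runs were in triplicate, repeated at least three times. IC50 is the minimal concentration inhibiting 50% of CPE, by Reed and Muench.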

[4] = Cytotoxicity against African green monkey Vero cells assessed as growth inhibition after 48 hrs; format: cell-based; details: chlorocebus sabaeus, read-out: TC50; how it was run: as §2
[5] = Selectivity index, ratio of TC50 for African green monkey Vero cells to IC50 for Herpes simplex virus-1 F VR 733 infected in African green monkey Vero cells; format: toxicity; details: read-out: Selectivity Index
How it was run: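 Vero cells (2.5 × 10^4/well) seeded 24 h, medium removed, infected with HSV-1 at 100 TCID50 for 2 h, then graded compound concentrations added until control CPE reached 4+. IC50 = minimal concentration inhibiting 50% CPE (Reed and Muench); triplicate, at least three separate experiments. […] SI = TC50/IC50.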

Compound | IC50 (Influenza A virus) [µM] | CC50 at 48 h [1] [µM] | selectivity ratio [2] | IC50 (Coxsackievirus B3) [µM] | selectivity ratio [3] | IC50 (Human alphaherpesvirus 1) [µM] | CC50 at 48 h [4] [µM] | selectivity ratio [5]
NC(=O)c1ncn([C@@H]2O[C@H](CO)[C@@H](O)[C@H]2O)n1 [RIBAVIRIN] | 1.3 | 1160 | 895 | 292 | 6.8 | – | – | –
C[C@H]1[C@H](C)CC[C@@]23CC[C@@]4(C)[C@@]5(C)[C@H](C[C@@H](O)[C@]4(OC2=O)[C@H]13)[C@@]1(C)C[C@@H](O)[C@@H](O)[C@](C)(CO)[C@@H]1C[C@@H]5O | > 33.3 | – | – | ≥ 33.3 | – | ≥ 33.3 | – | –
C[C@H](CC[C@H](O[C@H]1O[C@@H](CO)[C@H](O)[C@@H](O)[C@@H]1O)C(C)(C)O)[C@H]1CC[C@@]2(C(=O)O)C3=C(CC[C@]12C)[C@@]1(C)CC[C@@H](O[C@@H]2O[C@H](CO)[C@@H](O)[C@H](O)[C@H]2O)C(C)(C)[C@@H]1CC3 | > 33.3 | – | – | ≥ 33.3 | – | ≥ 33.3 | – | –
C[C@H](CC[C@H](O)C(C)(C)O)[C@H]1CC[C@@]2(C(=O)O)[C@@H]3CC[C@@H]4C(=CC[C@@H](O)C4(C)C)C[C@H]3CC[C@]12C | 25.9 | > 100 | > 3.9 | ≥ 33.3 | – | ≥ 33.3 | – | –
C[C@H](CC[C@H](O)C(C)(C)O)[C@H]1CC[C@@]2(C(=O)O)[C@@H]3CCC4=C(CC[C@@H](O[C@@H]5O[C@H](CO)[C@@H](O)[C@H](O)[C@H]5O)C4(C)C)C[C@H]3CC[C@]12C | 33.3 | 100 | 3 | ≥ 33.3 | – | ≥ 33.3 | – | –
C[C@H](CCC(=O)C(C)(C)O)[C@H]1CC[C@@]2(C(=O)O)[C@@H]3CCC4=C(CC[C@@H](O[C@@H]5O[C@H](CO)[C@@H](O)[C@H](O)[C@H]5O)C4(C)C)C[C@H]3CC[C@]12C | > 11.1 | 33.3 | – | 11.1 | 2.1 | 11.1 | 23.1 | 2.1
C[C@H](CC[C@H](O)C(C)(C)O)[C@H]1CC[C@@]2(C(=O)O)C3=C(CC[C@]12C)[C@@]1(C)CC[C@@H](O[C@@H]2O[C@H](CO)[C@@H](O)[C@H](O)[C@H]2O)C(C)(C)[C@@H]1CC3 | > 33.3 | – | – | ≥ 33.3 | – | ≥ 33.3 | – | –
C[C@H](CC[C@H](O[C@@H]1OC[C@H](O)[C@H](O)[C@H]1O)C(C)(C)O)[C@H]1CC[C@@]2(C(=O)O)[C@@H]3CC[C@H]4C(=CC[C@@H](O[C@@H]5O[C@H](CO)[C@@H](O)[C@H](O)[C@H]5O)C4(C)C)C[C@H]3CC[C@]12C | > 33.3 | – | – | ≥ 33.3 | – | ≥ 33.3 | – | –
C[C@H](CC[C@H](O[C@@H]1O[C@H](CO)[C@@H](O)[C@H](O)[C@H]1O)C(C)(C)O)[C@H]1CC[C@@]2(C(=O)O)[C@@H]3CC[C@@H]4C(=CC[C@@H](O[C@@H]5O[C@H](CO)[C@@H](O)[C@H](O)[C@H]5O)C4(C)C)C[C@H]3CC[C@]12C | 33.3 | > 100 | > 3 | ≥ 33.3 | – | ≥ 33.3 | – | –
CCOC(=O)C1=C[C@@H](OC(CC)CC)[C@H](NC(C)=O)[C@@H](N)C1 [OSELTAMIVIR] | 1.7 | – | 741 | – | – | – | – | –
CC(=O)OC[C@H]1O[C@@H](O[C@@H]2CC[C@]3(C)C4=C(CC[C@H]3C2(C)C)[C@]2(C(=O)O)CC[C@H]([C@H](C)CC[C@H](O[C@@H]3OC[C@H](O)[C@H](O)[C@H]3O)C(C)(C)O)[C@@]2(C)CC4)[C@H](O)[C@@H](O)[C@@H]1O | 33.3 | 57.7 | 1.7 | ≥ 33.3 | – | 14.3 | > 100 | > 7
C[C@H]1[C@H](C)CC[C@@]23CC[C@]4(C)[C@](OC2=O)([C@H](O)C[C@@H]2[C@@]5(C)C[C@@H](O)[C@@H](O)C(CO)(CO)[C@@H]5CC[C@]24C)[C@H]13 | > 33.3 | – | – | ≥ 33.3 | – | ≥ 33.3 | – | –
C[C@H](CC[C@H](O[C@@H]1OC[C@H](O)[C@H](O)[C@H]1O)C(C)(C)O)[C@H]1CC[C@@]2(C(=O)O)C3=C(CC[C@]12C)[C@@]1(C)CC[C@@H](O[C@@H]2O[C@H](CO)[C@@H](O)[C@H](O)[C@H]2O)C(C)(C)[C@@H]1CC3 | > 33.3 | – | – | ≥ 33.3 | – | ≥ 33.3 | – | –
